CHRM1 agonist: human M1 muscarinic receptor agonists, primary screen, Fluo-8 calcium fluorescence, CHO-K1 cells, HTS. CHO-K1 hM1, agonist mode; 0% DMSO, 100% acetylcholine EC100. activation, % at 3 µM. hit rate 0.33% among 360,000. AID 588814, 2011. Muscarinic acetylcholine receptor M1 (Homo sapiens), P11229;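 active = activation above the run's mean compound activation plus 3 SD, cut at about 16% in these data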;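 note: peak over basal fluorescence ratio within a 140 s kinetic read after compound addition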
M1 antag: human M1 muscarinic receptor antagonists, primary screen, CHO-K1 cells, Fluo-8 calcium fluorescence, 1536-well; hit rate 1.3% among 360,000; CHO-K1 hM1, ACh EC80 antagonist; AID 588852, 2011; inhibition, % at 3 µM;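 active = percent inhibition above its own plate's cutoff, namely the mean of that plate's compound wells plus 3 SD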;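 note: peak over basal fluorescence ratio during 140 s after agonist addition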
CHRM5 PAM: human M5 muscarinic receptor positive allosteric modulators, primary screen, CHO-K1 cells, Fluo-8 calcium fluorescence; CHO-K1 hM5, ACh EC20 PAM; 0% = ACh EC20, 100% = ACh EC100; activation, % at 3 µM; hit rate 0.3% among 360,000;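 active = activation above the run cutoff, the mean activation of all test compounds plus 3 SD, cut at about 18% in these data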
Target sequence (P08912 whole entry, looked up): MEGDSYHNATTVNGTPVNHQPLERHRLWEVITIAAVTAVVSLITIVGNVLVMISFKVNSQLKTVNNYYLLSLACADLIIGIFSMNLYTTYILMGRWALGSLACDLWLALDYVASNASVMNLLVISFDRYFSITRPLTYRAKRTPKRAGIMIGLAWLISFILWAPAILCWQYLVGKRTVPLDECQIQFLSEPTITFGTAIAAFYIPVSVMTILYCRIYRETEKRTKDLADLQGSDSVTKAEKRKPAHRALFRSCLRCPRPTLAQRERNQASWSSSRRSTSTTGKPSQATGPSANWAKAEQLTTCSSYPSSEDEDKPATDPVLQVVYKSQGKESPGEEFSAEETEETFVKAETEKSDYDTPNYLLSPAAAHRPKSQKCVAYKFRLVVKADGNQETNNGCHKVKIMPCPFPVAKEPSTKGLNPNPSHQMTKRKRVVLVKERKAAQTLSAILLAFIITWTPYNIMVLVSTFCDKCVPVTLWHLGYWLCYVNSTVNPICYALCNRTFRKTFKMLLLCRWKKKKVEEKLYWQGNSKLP
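Replicates: One well per compound, no replicates | System: Human M5 receptor in CHO-K1 cells | Benchmarks: Low control EC20 acetylcholine (0%), high control EC100 acetylcholine (100%) | Probe or stimulus: Acetylcholine, EC20 level | Times: Fluo-8 loading 80 min at 37 °C plus 30 min room temperature | Signal: Intracellular calcium via Fluo-8 fluorescence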
CHRM5 agonist: human M5 muscarinic receptor agonists, primary screen, CHO-K1 cells, Fluo-8 calcium fluorescence. Muscarinic acetylcholine receptor M5 (Homo sapiens), P08912. CHO-K1 hM5 cells; 0% DMSO wells, 100% maximal acetylcholine response. activation, % at 3 µM. hit rate 0.19% among 360,000. AID 624037, 2012;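 active = activation above the run's mean over test compounds plus 3 SD, cut at about 23% in these data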;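 note: signal is peak over basal fluorescence ratio across the kinetic read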
CHRM1 PAM: human M1 muscarinic receptor positive allosteric modulators, primary screen, CHO-K1 cells, Fluo-8 calcium fluorescence, 1536-well; activation, % at 3 µM; AID 588819, 2011; hit rate 0.088% among 360,000; Muscarinic acetylcholine receptor M1 (Homo sapiens), P11229; CHO-K1 hM1, ACh EC20; 0% = ACh EC20, 100% = maximal ACh; in the data active = activation above about 19%, passing the limit was not always enough
CHRM5 antagonist: human M5 muscarinic receptor antagonists, primary screen, CHO cells, Fluo-8 calcium fluorescence; CHO-hM5 cells, ACh EC80; inhibition, % at 3 µM; hit rate 0.59% among 360,000; AID 624040, 2012;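 active = inhibition above a per-plate cutoff, the mean of that plate's test compounds plus 3 SD, cut at about 27% in these data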
Large screens that a line does not name were inactive; ! = not active in a repeat. Most compounds without a hit are left out; they make up all but 2.1% or so of the library.

CC1(C)CC(C(CC(=O)O)c2ccccc2)CCO1 (configuration not stated)	none
O=C(c1cccc(Cl)c1)N1CCN(Cc2ccc3c(c2)OCO3)CC1	none
OCCC1CN(Cc2nc(-c3ccccc3)cs2)CCN1Cc1ccc(F)cc1 (configuration not stated)	none
O=C(Nc1ccccc1Cl)c1ccc2c(=O)n3c(nc2c1)CCC3	none
C=C[C@@H]1c2ccccc2N(S(=O)(=O)c2ccc(C)cc2)[C@H](c2ccccc2)C1(C#N)C#N	none
O=C(CN1CCN(c2ccccc2F)CC1)c1c[nH]c2ccccc12	CHRM5 PAM 20.5
Cc1ccc(NC(=O)c2cc([N+](=O)[O-])ccc2N2CCOCC2)cc1S(=O)(=O)N(C)C	M1 antag 52
O=C1CC(N(O)c2ccccc2)C(=O)N1c1cc(Cl)cc(Cl)c1 (configuration not stated)	CHRM1 agonist 26.8, CHRM5 agonist 30.4
COC(=O)c1ccccc1-c1c2ccc(=N)cc-2oc2cc(N)ccc12	CHRM1 agonist 890, M1 antag 102, CHRM5 agonist active, CHRM5 antagonist 101
O=C(/C=C/c1cccs1)Nc1cccc(NC(=O)/C=C/c2cccs2)n1	M1 antag 47
CCOC(=S)SCC(=O)Nc1nc(C)c(C)s1	none
CC(=O)Oc1ccccc1/C=C/c1ccc2ccccc2[n+]1C	M1 antag 54, CHRM5 antagonist 32
COc1ccc2c(c1OC)C(=O)N1c3ccccc3C(=O)N(c3ccccc3F)C21 (configuration not stated)	M1 antag 38.8
Cc1cccc(C(=O)NC2CCN(S(=O)(=O)c3ccccc3F)CC2)c1	none
COc1cc(C(=S)N2CCOCC2)ccc1OC(=O)c1ccc(Br)cc1	M1 antag 47
COc1ccc(CCNC(=O)C(=O)NCC2CCCN2S(=O)(=O)c2ccc(OC)cc2)cc1 (configuration not stated)	M1 antag 27
CCCCNc1nnc(CCn2nc(C)c(Br)c2C)s1	none
O=C(NCCCN1CCCC1)Nc1ccc(F)cc1	none
CCOC(=O)c1sc(NC(=O)CSc2n[nH]c(-c3ccccc3)n2)c(C#N)c1C	CHRM5 antagonist 34
Cc1ccc(C(=O)c2cc(C)sc2N)cc1	none
CN(C)C(=O)CNC(=O)CN1C(=O)NC2(CCCc3sccc32)C1=O (configuration not stated)	none
c1ccc(-c2nnc(N3CCN(c4ccccn4)CC3)c3ccccc23)cc1	M1 antag 47.5
CCN1CCN(c2ccc(NC(=O)c3cccc(F)c3)cc2Cl)CC1	M1 antag 53.8
CC[n+]1c(/C=C2\Sc3ccccc3N2C)ccc2cccc(C)c21	CHRM1 agonist 22, M1 antag 54, CHRM5 antagonist 38
CCN(CC(=O)Nc1ccc(OC)cc1)C(=O)CN1C(=O)NC(C)(c2ccc3ccccc3c2)C1=O (configuration not stated)	CHRM5 antagonist 32.4
NC(CSC(c1ccccc1)(c1ccccc1)c1ccccc1)C(=O)O (configuration not stated)	M1 antag 39.9
CCCCn1c(N)c(N(CCOC)C(=O)COC(=O)COc2c(C)cccc2C)c(=O)[nH]c1=O	none
Cc1ccc(N2CCN(C(=O)C(=O)c3ccc4c(c3)OCO4)CC2)cc1	none (no result: CHRM1 agonist, M1 antag, CHRM1 PAM)
O=C(NCCCCCCCN1CCCCCCC1)C(C1CCCCC1)C1CCCCC1	M1 antag 56.9
CCN1CCN(c2ccc(NC(=O)c3ccco3)cc2Cl)CC1	none
CCN1CCN(CCc2nc3cc(NC(=O)COc4ccc(Cl)cc4)ccc3n2C)CC1	none
C=CCN(C)CC/C=C1\c2ccccc2CSc2ccccc21	M1 antag 91, CHRM5 antagonist 62
Cc1n[nH]c(C)c1CCc1nc2c3ccccc3nc(SCC(=O)Nc3ccccc3F)n2n1	none
COc1cccc(CN(C)C(=O)C(CCSC)NS(=O)(=O)c2ccc3c(c2)OCCO3)c1OC (configuration not stated)	M1 antag 30
CCc1c(C)sc(NC(=O)CN2CCN(C(=O)c3ccco3)CC2)c1C(=O)OC	none
COc1ccc(C(=O)NCC(=O)N2CCN(c3ccccc3)CC2)cc1	none
COc1ccccc1N1CCN(c2ccc([N+](=O)[O-])cn2)CC1	none
CCNc1sc(C(=O)c2cccs2)c(N)c1-c1nc2ccccc2s1	none
COc1ccc(NC(=O)C2CCCN(S(=O)(=O)c3c(C)[nH]c(=O)[nH]c3=O)C2)cc1 (configuration not stated)	none
Cc1c(C(=O)OCC[N+]2(C)CCCCC2)oc2ccccc12	M1 antag 54
CCOc1ccc(C2CC(c3ccc(OC)c(OC)c3)n3nc(N)nc3N2)cc1 (configuration not stated)	none
Cc1ccc(NC(=S)N2CCCCCC2)c(C)c1	none
Cc1ccc(OCCOC(=O)C2CCN(S(=O)(=O)c3ccc(C)c(C)c3)CC2)cc1	none
CCSc1nc(-c2ccco2)ccc1C#N	CHRM5 PAM 46.0
O=C(Nc1ccc2nc(-c3ccco3)c(-c3ccco3)nc2c1)N1CCN(c2ccccn2)CC1	CHRM5 PAM 20
CCOc1ccc(NC(=O)NNC(=O)COc2ccc3ccccc3c2)cc1	CHRM5 PAM 34
Cc1ccccc1C1c2[nH]c3ccccc3c2CCN1CCCn1cccn1 (configuration not stated)	M1 antag 90.7
CCc1nn(-c2cc(Cl)ccc2OC)c2c1C(=O)CCC2	CHRM5 PAM 18.3
COCCCNC(=O)C1c2ccccc2Oc2ccccc21	none
COc1ccc(NS(=O)(=O)c2cccc(C(=O)N(C)Cc3cccs3)c2)cc1	none
CCc1ccc(N2CC(O)(c3cccs3)[N+]3=C2SCCC3)cc1 (configuration not stated)	CHRM5 antagonist 33
Cc1ccccc1OCC(=O)NC(=S)Nc1ccc2c3c(cccc13)CC2	none
OC(COc1ccccc1Cl)CN1CCN(CC(O)COc2ccccc2Cl)CC1 (configuration not stated)	none
Cc1ccccc1C1c2[nH]c3ccccc3c2CCN1Cc1cccn1-c1ncccn1 (configuration not stated)	M1 antag 66.1
Brc1ccc(-c2noc(CCc3ccccc3)n2)o1	none
Cc1cc(C)c(NC(=O)CN2CCN3CCCC3C2)c(C)c1 (configuration not stated)	CHRM1 PAM 28.6!
CCSc1ccc(-c2nn(-c3ccccc3)cc2/C=C(/C#N)C(=O)NC)cc1	none
NS(=O)(=O)c1ccc(CCNC(=S)NC2CCCCC2)cc1	none
Cc1cc(C)c(OCCCCNCc2ccccc2)c(Cl)c1	none
Cn1c2ccccc2c(=O)c2ccc(C#CC3(O)CCCCC3)cc21	M1 antag 39
CN1C2CCC1CC(NC(=O)CSc1ccc(Cl)cc1)C2 (configuration not stated)	M1 antag 53
COc1cccc(-c2c(C(=O)N/N=C(\C)c3ccc(Cl)s3)nnn2-c2nonc2N)c1	CHRM1 agonist 22.2
CCOC(=O)N1CCN(C(=O)c2ccc(S(=O)(=O)Nc3ccc(C)cc3)cc2)CC1	M1 antag 32
